Source: ChEMBL document CHEMBL4138284, “Biomimetic Stereoselective Sulfa-Michael Addition Leads to Platensimycin and Platencin Sulfur Analogues against Methicillin-Resistant Staphylococcus aureus” (J Nat Prod, 2018)
≈ marks a conversion by molar mass, not a printed value.

What follows are compounds tested on Staphylococcus aureus (assay: Antibacterial activity against methicillin-resistant Staphylococcus aureus isolate 7 incubated overnight by agar dilution method).
Format: functional
Procedure, shortened: (§1)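 MIC by agar dilution. Strains were grown overnight in LB broth and diluted, then about 10^4 CFU (2 μL spots) were spotted onto LB agar plates containing test compound at 0.5 to 8 μg mL−1 agar. Plates were incubated overnight at 37 °C and inspected for growth. Clinical MSSA and MRSA isolates came from local hospitals.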

SMILES	MIC [µg/mL]
Cc1ccc(C(=O)S[C@H]2CC(=O)[C@@](C)(CCC(=O)Nc3c(O)ccc(C(=O)O)c3O)[C@@H]3[C@@H]4C[C@H]5C[C@]23C[C@]5(C)O4)cc1	2 (≈ 3.37 µM)
C[C@]12C[C@]34C[C@@H]1C[C@H](O2)[C@H]3[C@](C)(CCC(=O)Nc1c(O)ccc(C(=O)O)c1O)C(=O)C[C@@H]4SC(=O)c1cc(C(F)(F)F)cc(C(F)(F)F)c1	2 (≈ 2.79 µM)
C[C@]12C[C@]34C[C@@H]1C[C@H](O2)[C@H]3[C@](C)(CCC(=O)Nc1c(O)ccc(C(=O)O)c1O)C(=O)C[C@@H]4SC(=O)c1cccs1	8 (≈ 13.7 µM)

Each compound was assayed on Staphylococcus aureus (assay: Antibacterial activity against methicillin-resistant Staphylococcus aureus isolate 5 incubated overnight by agar dilution method).
Format: functional
Procedure, shortened: as §1

SMILES	MIC [µg/mL]
Cc1ccc(C(=O)S[C@H]2CC(=O)[C@@](C)(CCC(=O)Nc3c(O)ccc(C(=O)O)c3O)[C@@H]3[C@@H]4C[C@H]5C[C@]23C[C@]5(C)O4)cc1	2 (≈ 3.37 µM)
C[C@]12C[C@]34C[C@@H]1C[C@H](O2)[C@H]3[C@](C)(CCC(=O)Nc1c(O)ccc(C(=O)O)c1O)C(=O)C[C@@H]4SC(=O)c1cc(C(F)(F)F)cc(C(F)(F)F)c1	1 (≈ 1.4 µM)
C[C@]12C[C@]34C[C@@H]1C[C@H](O2)[C@H]3[C@](C)(CCC(=O)Nc1c(O)ccc(C(=O)O)c1O)C(=O)C[C@@H]4SC(=O)c1cccs1	2 (≈ 3.41 µM)

What follows are compounds tested on Staphylococcus aureus (assay: Antibacterial activity against methicillin-sensitive Staphylococcus aureus isolate 4 incubated overnight by agar dilution method).
Format: functional
Procedure, shortened: as §1

SMILES	MIC [µg/mL]
Cc1ccc(C(=O)S[C@H]2CC(=O)[C@@](C)(CCC(=O)Nc3c(O)ccc(C(=O)O)c3O)[C@@H]3[C@@H]4C[C@H]5C[C@]23C[C@]5(C)O4)cc1	1 (≈ 1.68 µM)
C[C@]12C[C@]34C[C@@H]1C[C@H](O2)[C@H]3[C@](C)(CCC(=O)Nc1c(O)ccc(C(=O)O)c1O)C(=O)C[C@@H]4SC(=O)c1cc(C(F)(F)F)cc(C(F)(F)F)c1	1 (≈ 1.4 µM)
C[C@]12C[C@]34C[C@@H]1C[C@H](O2)[C@H]3[C@](C)(CCC(=O)Nc1c(O)ccc(C(=O)O)c1O)C(=O)C[C@@H]4SC(=O)c1cccs1	1 (≈ 1.71 µM)

What follows are compounds tested on Staphylococcus aureus (assay: Antibacterial activity against methicillin-resistant Staphylococcus aureus isolate 8 incubated overnight by agar dilution method).
Format: functional
Procedure, shortened: as §1

SMILES	MIC [µg/mL]
Cc1ccc(C(=O)S[C@H]2CC(=O)[C@@](C)(CCC(=O)Nc3c(O)ccc(C(=O)O)c3O)[C@@H]3[C@@H]4C[C@H]5C[C@]23C[C@]5(C)O4)cc1	1 (≈ 1.68 µM)
C[C@]12C[C@]34C[C@@H]1C[C@H](O2)[C@H]3[C@](C)(CCC(=O)Nc1c(O)ccc(C(=O)O)c1O)C(=O)C[C@@H]4SC(=O)c1cc(C(F)(F)F)cc(C(F)(F)F)c1	1 (≈ 1.4 µM)
C[C@]12C[C@]34C[C@@H]1C[C@H](O2)[C@H]3[C@](C)(CCC(=O)Nc1c(O)ccc(C(=O)O)c1O)C(=O)C[C@@H]4SC(=O)c1cccs1	2 (≈ 3.41 µM)

Each compound was assayed on Staphylococcus aureus (assay: Antibacterial activity against methicillin-sensitive Staphylococcus aureus isolate 2 incubated overnight by agar dilution method).
Format: functional
Procedure, shortened: as §1

SMILES	MIC [µg/mL]
Cc1ccc(C(=O)S[C@H]2CC(=O)[C@@](C)(CCC(=O)Nc3c(O)ccc(C(=O)O)c3O)[C@@H]3[C@@H]4C[C@H]5C[C@]23C[C@]5(C)O4)cc1	1 (≈ 1.68 µM)
C[C@]12C[C@]34C[C@@H]1C[C@H](O2)[C@H]3[C@](C)(CCC(=O)Nc1c(O)ccc(C(=O)O)c1O)C(=O)C[C@@H]4SC(=O)c1cc(C(F)(F)F)cc(C(F)(F)F)c1	1 (≈ 1.4 µM)
C[C@]12C[C@]34C[C@@H]1C[C@H](O2)[C@H]3[C@](C)(CCC(=O)Nc1c(O)ccc(C(=O)O)c1O)C(=O)C[C@@H]4SC(=O)c1cccs1	1 (≈ 1.71 µM)

These compounds were tested on Staphylococcus aureus (assay: Antibacterial activity against methicillin-resistant Staphylococcus aureus isolate 9 incubated overnight by agar dilution method).
Format: functional
Procedure, shortened: as §1

SMILES	MIC [µg/mL]
Cc1ccc(C(=O)S[C@H]2CC(=O)[C@@](C)(CCC(=O)Nc3c(O)ccc(C(=O)O)c3O)[C@@H]3[C@@H]4C[C@H]5C[C@]23C[C@]5(C)O4)cc1	1 (≈ 1.68 µM)
C[C@]12C[C@]34C[C@@H]1C[C@H](O2)[C@H]3[C@](C)(CCC(=O)Nc1c(O)ccc(C(=O)O)c1O)C(=O)C[C@@H]4SC(=O)c1cc(C(F)(F)F)cc(C(F)(F)F)c1	1 (≈ 1.4 µM)
C[C@]12C[C@]34C[C@@H]1C[C@H](O2)[C@H]3[C@](C)(CCC(=O)Nc1c(O)ccc(C(=O)O)c1O)C(=O)C[C@@H]4SC(=O)c1cccs1	1 (≈ 1.71 µM)

What follows are compounds tested on Staphylococcus aureus (assay: Antibacterial activity against methicillin-resistant Staphylococcus aureus isolate 10 incubated overnight by agar dilution method).
Format: functional
Procedure, shortened: as §1

SMILES	MIC [µg/mL]
Cc1ccc(C(=O)S[C@H]2CC(=O)[C@@](C)(CCC(=O)Nc3c(O)ccc(C(=O)O)c3O)[C@@H]3[C@@H]4C[C@H]5C[C@]23C[C@]5(C)O4)cc1	1 (≈ 1.68 µM)
C[C@]12C[C@]34C[C@@H]1C[C@H](O2)[C@H]3[C@](C)(CCC(=O)Nc1c(O)ccc(C(=O)O)c1O)C(=O)C[C@@H]4SC(=O)c1cc(C(F)(F)F)cc(C(F)(F)F)c1	1 (≈ 1.4 µM)
C[C@]12C[C@]34C[C@@H]1C[C@H](O2)[C@H]3[C@](C)(CCC(=O)Nc1c(O)ccc(C(=O)O)c1O)C(=O)C[C@@H]4SC(=O)c1cccs1	1 (≈ 1.71 µM)

The compounds below were run on Staphylococcus aureus (assay: Antibacterial activity against methicillin-sensitive Staphylococcus aureus isolate 1 incubated overnight by agar dilution method).
Format: functional
Procedure, shortened: as §1

SMILES	MIC [µg/mL]
Cc1ccc(C(=O)S[C@H]2CC(=O)[C@@](C)(CCC(=O)Nc3c(O)ccc(C(=O)O)c3O)[C@@H]3[C@@H]4C[C@H]5C[C@]23C[C@]5(C)O4)cc1	1 (≈ 1.68 µM)
C[C@]12C[C@]34C[C@@H]1C[C@H](O2)[C@H]3[C@](C)(CCC(=O)Nc1c(O)ccc(C(=O)O)c1O)C(=O)C[C@@H]4SC(=O)c1cc(C(F)(F)F)cc(C(F)(F)F)c1	1 (≈ 1.4 µM)
C[C@]12C[C@]34C[C@@H]1C[C@H](O2)[C@H]3[C@](C)(CCC(=O)Nc1c(O)ccc(C(=O)O)c1O)C(=O)C[C@@H]4SC(=O)c1cccs1	1 (≈ 1.71 µM)

The compounds below were run on Staphylococcus aureus (assay: Antibacterial activity against Staphylococcus aureus ATCC 29213 incubated overnight by agar dilution method).
Format: functional
Procedure, shortened: as §1

SMILES	MIC [µg/mL]
Cc1ccc(C(=O)S[C@H]2CC(=O)[C@@](C)(CCC(=O)Nc3c(O)ccc(C(=O)O)c3O)[C@@H]3[C@@H]4C[C@H]5C[C@]23C[C@]5(C)O4)cc1	1 (≈ 1.68 µM)
C[C@]12C[C@]34C[C@@H]1C[C@H](O2)[C@H]3[C@](C)(CCC(=O)Nc1c(O)ccc(C(=O)O)c1O)C(=O)C[C@@H]4SC(=O)c1cc(C(F)(F)F)cc(C(F)(F)F)c1	1 (≈ 1.4 µM)
C[C@]12C[C@]34C[C@@H]1C[C@H](O2)[C@H]3[C@](C)(CCC(=O)Nc1c(O)ccc(C(=O)O)c1O)C(=O)C[C@@H]4SC(=O)c1cccs1	2 (≈ 3.41 µM)

Each compound was assayed on Staphylococcus aureus (assay: Antibacterial activity against methicillin-sensitive Staphylococcus aureus isolate 3 incubated overnight by agar dilution method).
Format: functional
Procedure, shortened: as §1

SMILES	MIC [µg/mL]
Cc1ccc(C(=O)S[C@H]2CC(=O)[C@@](C)(CCC(=O)Nc3c(O)ccc(C(=O)O)c3O)[C@@H]3[C@@H]4C[C@H]5C[C@]23C[C@]5(C)O4)cc1	1 (≈ 1.68 µM)
C[C@]12C[C@]34C[C@@H]1C[C@H](O2)[C@H]3[C@](C)(CCC(=O)Nc1c(O)ccc(C(=O)O)c1O)C(=O)C[C@@H]4SC(=O)c1cc(C(F)(F)F)cc(C(F)(F)F)c1	1 (≈ 1.4 µM)
C[C@]12C[C@]34C[C@@H]1C[C@H](O2)[C@H]3[C@](C)(CCC(=O)Nc1c(O)ccc(C(=O)O)c1O)C(=O)C[C@@H]4SC(=O)c1cccs1	1 (≈ 1.71 µM)

Each compound was assayed on Staphylococcus aureus (assay: Antibacterial activity against methicillin-resistant Staphylococcus aureus isolate 6 incubated overnight by agar dilution method).
Format: functional
Procedure, shortened: as §1

SMILES	MIC [µg/mL]
Cc1ccc(C(=O)S[C@H]2CC(=O)[C@@](C)(CCC(=O)Nc3c(O)ccc(C(=O)O)c3O)[C@@H]3[C@@H]4C[C@H]5C[C@]23C[C@]5(C)O4)cc1	1 (≈ 1.68 µM)
C[C@]12C[C@]34C[C@@H]1C[C@H](O2)[C@H]3[C@](C)(CCC(=O)Nc1c(O)ccc(C(=O)O)c1O)C(=O)C[C@@H]4SC(=O)c1cc(C(F)(F)F)cc(C(F)(F)F)c1	1 (≈ 1.4 µM)
C[C@]12C[C@]34C[C@@H]1C[C@H](O2)[C@H]3[C@](C)(CCC(=O)Nc1c(O)ccc(C(=O)O)c1O)C(=O)C[C@@H]4SC(=O)c1cccs1	2 (≈ 3.41 µM)

The compounds below were run on Staphylococcus aureus (assay: Antibacterial activity against methicillin-resistant Staphylococcus aureus isolate 11 incubated overnight by agar dilution method).
Format: functional
Procedure, shortened: as §1

SMILES	MIC [µg/mL]
Cc1ccc(C(=O)S[C@H]2CC(=O)[C@@](C)(CCC(=O)Nc3c(O)ccc(C(=O)O)c3O)[C@@H]3[C@@H]4C[C@H]5C[C@]23C[C@]5(C)O4)cc1	2 (≈ 3.37 µM)
C[C@]12C[C@]34C[C@@H]1C[C@H](O2)[C@H]3[C@](C)(CCC(=O)Nc1c(O)ccc(C(=O)O)c1O)C(=O)C[C@@H]4SC(=O)c1cccs1	1 (≈ 1.71 µM)
